Data: ChEMBL document CHEMBL3124879, “Synthesis and evaluation of 2-(1H-indol-3-yl)-4-phenylquinolines as inhibitors of cholesterol esterase” (Bioorg Med Chem Lett, 2014)

Key:
[1] = Inhibition of porcine cholesterol esterase using para-nitrophenyl butyrate as substrate preincubated for 5 mins by spectrophotometric analysis; parameters: species or system Sus scrofa
Outline: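 CEase assay on the porcine enzyme with para-nitrophenyl butyrate in 100 mM sodium phosphate and 100 mM NaCl, at 25 °C, read at 405 nm. Final: 6 mM sodium taurocholate, 3% acetonitrile, 3% DMSO, 10 ng/mL CEase. 5 min preincubation before enzyme start. Duplicates at five inhibitor concentrations; IC50 fitted by non-linear regression to v = v0/(1+[I]/IC50).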

Prothrombin [2] = target: T1, Prothrombin (Homo sapiens, UniProt P00734); experiment: Inhibition of human thrombin using H-D-Phe-L-Pip-Arg-para-nitroanilide as substrate assessed as residual activity at 10 uM after 5 mins relative to control
Outline: (§1)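 Residual enzyme activity is determined in duplicate experiments in the presence of the inhibitor at a single concentration (10). Activity is expressed relative to an uninhibited control.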

[3] = Inhibition of bovine trypsin Suc-Ala-Ala-Pro-Arg-para-nitroanilide as substrate after 10 mins; parameters: species or system Bos taurus
[4] = target: Procathepsin L (Homo sapiens) (UniProt P07711); experiment: Inhibition of human cathepsin L using Z-Phe-ArgpNA as substrate assessed as residual activity at 50 uM by spectrophotometric analysis relative to control
Procathepsin L (Homo sapiens), sequence (P07711 114-333 limits assumed): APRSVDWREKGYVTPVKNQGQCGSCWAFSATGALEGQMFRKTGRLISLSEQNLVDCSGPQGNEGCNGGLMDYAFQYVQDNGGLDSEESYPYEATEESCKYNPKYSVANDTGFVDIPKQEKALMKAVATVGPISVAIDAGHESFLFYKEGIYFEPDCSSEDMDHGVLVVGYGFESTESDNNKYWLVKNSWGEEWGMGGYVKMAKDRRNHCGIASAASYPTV
Outline: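 Residual human cathepsin L activity is determined in duplicate with the inhibitor at a single concentration (50). Activity is expressed relative to an uninhibited control.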

Acetylcholinesterase = Acetylcholinesterase (Electrophorus electricus, UniProt O42275); experiment: Inhibition of electric eel AChE
Acetylcholinesterase, sequence (O42275 whole entry): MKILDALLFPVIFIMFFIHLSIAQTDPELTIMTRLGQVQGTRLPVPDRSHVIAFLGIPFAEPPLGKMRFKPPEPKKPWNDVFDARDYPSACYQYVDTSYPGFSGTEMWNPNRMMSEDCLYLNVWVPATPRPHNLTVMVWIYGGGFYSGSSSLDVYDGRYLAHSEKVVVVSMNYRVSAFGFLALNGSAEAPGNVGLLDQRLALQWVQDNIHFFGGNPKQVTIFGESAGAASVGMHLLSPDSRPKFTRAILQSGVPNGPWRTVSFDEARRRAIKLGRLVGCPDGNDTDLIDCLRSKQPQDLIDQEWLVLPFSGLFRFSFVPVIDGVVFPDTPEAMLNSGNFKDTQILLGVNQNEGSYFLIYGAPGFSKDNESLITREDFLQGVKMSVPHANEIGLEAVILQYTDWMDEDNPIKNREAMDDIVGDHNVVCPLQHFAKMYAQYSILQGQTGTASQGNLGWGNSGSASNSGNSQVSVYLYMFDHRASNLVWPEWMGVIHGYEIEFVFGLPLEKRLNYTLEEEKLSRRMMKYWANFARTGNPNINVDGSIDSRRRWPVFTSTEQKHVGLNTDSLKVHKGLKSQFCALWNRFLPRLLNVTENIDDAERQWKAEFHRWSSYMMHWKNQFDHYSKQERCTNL

[5] = target: T2, Neutrophil elastase (Homo sapiens) (UniProt P08246); experiment: Inhibition of human leukocyte elastase assessed as residual activity at 10 uM relative to control
T2 sequence (whole entry): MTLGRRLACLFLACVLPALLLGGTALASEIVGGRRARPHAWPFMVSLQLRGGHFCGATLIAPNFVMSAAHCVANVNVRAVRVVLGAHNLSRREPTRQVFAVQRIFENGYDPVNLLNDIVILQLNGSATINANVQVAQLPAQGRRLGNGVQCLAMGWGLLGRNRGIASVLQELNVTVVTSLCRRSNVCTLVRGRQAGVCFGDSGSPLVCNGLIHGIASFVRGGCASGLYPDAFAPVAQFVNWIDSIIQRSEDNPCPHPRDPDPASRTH
Outline: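 Residual enzyme activity measured in duplicate at one inhibitor concentration; more than 90% residual activity scored as no inhibition.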

Bos taurus [6] = organism: Bos taurus; experiment: Inhibition of bovine chymotrypsin assessed as residual activity at 5 uM relative to control
Outline: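 Residual chymotrypsin activity is measured with the inhibitor present at a single concentration (5). Assays are run in duplicate, and activity is expressed relative to an uninhibited control.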

[7] = target: Acetylcholinesterase (Electrophorus electricus) (UniProt O42275); experiment: Inhibition of electric eel AChE assessed as residual activity at 10 uM relative to control; outline: as §1
Acetylcholinesterase (Electrophorus electricus), sequence (O42275 24-633 limits assumed): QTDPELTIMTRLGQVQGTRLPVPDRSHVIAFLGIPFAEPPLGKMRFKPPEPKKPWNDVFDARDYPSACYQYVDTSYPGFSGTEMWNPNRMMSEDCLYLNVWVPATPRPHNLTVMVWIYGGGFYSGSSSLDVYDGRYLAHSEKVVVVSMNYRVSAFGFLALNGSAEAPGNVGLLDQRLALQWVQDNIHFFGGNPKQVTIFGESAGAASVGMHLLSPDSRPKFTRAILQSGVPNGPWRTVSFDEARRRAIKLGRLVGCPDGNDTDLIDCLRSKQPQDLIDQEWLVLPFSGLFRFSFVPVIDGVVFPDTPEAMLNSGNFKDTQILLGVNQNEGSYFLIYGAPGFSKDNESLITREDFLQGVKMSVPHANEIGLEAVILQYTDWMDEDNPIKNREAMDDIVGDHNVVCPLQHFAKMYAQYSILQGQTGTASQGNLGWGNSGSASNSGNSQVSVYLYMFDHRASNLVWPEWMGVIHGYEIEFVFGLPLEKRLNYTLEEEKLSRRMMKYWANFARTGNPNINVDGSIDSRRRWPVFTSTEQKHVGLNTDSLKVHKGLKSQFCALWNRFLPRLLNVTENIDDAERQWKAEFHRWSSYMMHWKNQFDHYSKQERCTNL

Neutrophil elastase = target: T3, Neutrophil elastase (Homo sapiens, UniProt P08246); experiment: Inhibition of human leukocyte elastase
T3 sequence (P08246 whole entry): T2 sequence (whole entry)

Prothrombin [8] = target: T1, Prothrombin; experiment: Inhibition of human thrombin using H-D-Phe-L-Pip-Arg-para-nitroanilide as substrate after 5 mins
Bos taurus [9] = organism: Bos taurus; experiment: Inhibition of bovine trypsin Suc-Ala-Ala-Pro-Arg-para-nitroanilide as substrate assessed as residual activity at 10 uM after 10 mins relative to control; outline: as §1
Sus scrofa = organism: Sus scrofa; experiment: Inhibition of porcine cholesterol esterase using para-nitrophenyl butyrate as substrate assessed as residual activity at 25 uM preincubated for 5 mins by spectrophotometric analysis relative to control
Outline: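 Porcine CEase read spectrophotometrically at 405 nm, 25 °C, with para-nitrophenyl butyrate. Buffer: 100 mM sodium phosphate, 100 mM NaCl. Final concentrations: 6 mM sodium taurocholate, 3% acetonitrile, 3% DMSO, 10 ng/mL enzyme. Inhibitor and substrate mixed and held 5 min, then enzyme added to start. Residual activity taken from duplicates at one inhibitor concentration.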

[10] = Uncompetitive inhibition of porcine cholesterol esterase using para-nitrophenyl butyrate as substrate by Lineweaver-Burk plot analysis; parameters: species or system Sus scrofa
[11] = Inhibition of bovine chymotrypsin; parameters: species or system Bos taurus
[12] = Competitive inhibition of porcine cholesterol esterase using para-nitrophenyl butyrate as substrate by Lineweaver-Burk plot analysis; parameters: species or system Sus scrofa

SMILES	IC50 [1] [µM]	Activity (Prothrombin [2]) [%]	IC50 [3] [µM]	Activity [4] [%]	IC50 (Acetylcholinesterase) [µM]	Activity [5] [%]	Activity (Bos taurus [6]) [%]	Activity [7] [%]	IC50 (Neutrophil elastase) [µM]	IC50 (Prothrombin [8]) [µM]	Activity (Bos taurus [9]) [%]	Activity (Sus scrofa) [%]	Ki [10] [µM]	IC50 [11] [µM]	Ki [12] [µM]
O=[N+]([O-])c1ccc2nc(-c3ccccc3)cc(-c3ccccc3)c2c1	≥ 20	> 90	≥ 51	> 90	≥ 37	> 90	> 90								
O=[N+]([O-])c1ccc2nc(-c3ccc(O)cc3)cc(-c3ccccc3)c2c1	≥ 20			> 90			> 90	> 90	2.91	≥ 30	> 90				
Clc1ccc2nc(-c3cccc(Br)c3)cc(-c3ccccc3)c2c1	≥ 20	> 90	≥ 51	> 90			> 90	> 90	≥ 28						
COc1ccc(-c2cc(-c3ccccc3)c3cc([N+](=O)[O-])ccc3n2)cc1	≥ 20			> 90	≥ 37	> 90	> 90			≥ 30	> 90	> 90			
O=[N+]([O-])c1ccc2nc(-c3cccc(Br)c3)cc(-c3ccccc3)c2c1	≥ 20	> 90		> 90			> 90	> 90	≥ 28		> 90				
COc1ccc(-c2cc(-c3ccccc3)c3cc(Cl)ccc3n2)cc1	≥ 20			> 90			> 90	> 90	≥ 28	≥ 30	> 90				
Cc1ccc(-c2cc(-c3ccccc3)c3cc(Cl)ccc3n2)cc1	≥ 20	> 90	≥ 51	> 90			> 90	> 90	≥ 28						
O=[N+]([O-])c1ccc2nc(-c3c[nH]c4ccccc34)cc(-c3ccccc3)c2c1	1.98			> 90	22.9				0.63	≥ 30	> 90		7	≥ 30	0.66
Clc1ccc2nc(-c3c[nH]c4ccccc34)cc(-c3ccccc3)c2c1	1.33			> 90	≥ 37		> 90		4.22	≥ 30	> 90				
Oc1ccc(-c2cc(-c3ccccc3)c3cc(Cl)ccc3n2)cc1	≥ 20		≥ 51	> 90		> 90	> 90	> 90		≥ 30					
Clc1ccc2nc(-c3ccccc3)cc(-c3ccccc3)c2c1	≥ 20	> 90		> 90			> 90	> 90	≥ 28		> 90				
Cc1ccc(-c2cc(-c3ccccc3)c3cc([N+](=O)[O-])ccc3n2)cc1	≥ 20			> 90			> 90	> 90	≥ 28	≥ 30	> 90				
